# Test results as given in ChEMBL document CHEMBL1123247, “Nucleoside conjugates. 7. Synthesis and antitumor activity of 1-beta-D-arabinofuranosylcytosine conjugates of ether lipids” (J Med Chem, 1986).
# Assays:
# [1] = test system: L1210; test: Antitumor activity was determined against the ip implanted L1210 leukemia in mice by range in survival days at 200 mg/kg (treatment of 1qd schedule) dosage; Range is 12->45; assay type: functional, Mus musculus; settings: route intraperitoneal
# Outline: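 DBA/2J mice, 23-28 g, in groups of 6, were inoculated ip with 1×10^6 L1210 cells on day 0. Dosing was ip starting 24 h later on the stated daily schedules. Conjugates were given as sonicated solutions and reference prodrugs as suspensions in 0.9% NaCl with 0.5% Tween-80. Mice were observed daily until death or 45 days. Median survival T/C was calculated from survivors per NCI protocols.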
# [2] = test system: L1210; test: Antitumor activity was determined against the ic implanted L1210 lymphoid leukemia in mice by range in survival days at 100 mg/kg (1 qd treatment schedule) dosage; Range is 14-18; assay type: functional, Mus musculus
# [3] = test system: L1210; test: Antitumor activity against the ic implanted L1210 lymphoid leukemia in mice expressed as optimal dose (1 qd treatment schedule) required to produce greatest increase in life span was determined; assay type: functional, Mus musculus
# Outline: (§1)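 DBA/2J mice, groups of 6 (26-32 g), got 1 × 10^5 L1210 cells ic on day 0. Dosing was ip starting 24 h later, as a sonicated solution or suspension in 0.9% NaCl with 0.5% Tween-80, over a wide dose range. Mice were followed daily until death. Median survival T/C was taken from survivors per NCI protocols, and ILS = (T/C − 1) × 100. Active range means doses giving ILS ≥25%; optimal dose means greatest ILS.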
# [4] = test system: L1210; test: Antitumor activity against the ip implanted L1210 leukemia in mice expressed as optimal dose (1 qd treatment schedule) required to produce greatest increase in life span was determined; assay type: functional, Mus musculus
# Outline: (§2)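 DBA/2J mice, groups of 6 (23-28 g), were inoculated ip with 1 × 10^6 L1210 cells on day 0. Dosing was ip from 24 h, in 0.9% NaCl with 0.5% Tween-80 (sonicated solution or suspension). Mice were observed daily until death or day 45. Median survival T/C followed NCI protocols, and ILS = (T/C − 1) × 100. Active range means doses giving ILS ≥25%; optimal dose means greatest ILS.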
# [5] = test system: L1210; test: Antitumor activity was determined against the ip implanted L1210 leukemia in mice by change in […] at 200 mg/kg (treatment of 1qd schedule) dosage; assay type: functional, Mus musculus; settings: route intraperitoneal
# Outline: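 DBA/2J mice, 6 per group (wt 23-28 g), inoculated ip with 1×10^6 L1210 cells on day 0. Treatment was given ip in 0.9% NaCl with 0.5% Tween-80, starting 24 h later. Weight change was taken on day 8. Mice were observed daily until death or 45 days. Median survival T/C and %ILS = (T/C − 1) × 100 came from survivors per NCI protocols, and 45-day survivors were counted.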
# [6] = test system: L1210; test: Antitumor activity was determined against the ic implanted L1210 lymphoid leukemia in mice by […] at 100 mg/kg (1 qd treatment schedule) dosage; 17.5-7.0; assay type: functional, Mus musculus; outline: as §1
# [7] = test system: L1210; test: Antitumor activity was determined against the ic implanted L1210 lymphoid leukemia in mice by change in […] at 100 mg/kg (1 qd treatment schedule) dosage; assay type: functional, Mus musculus
# Outline: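 DBA/2J mice, 6 per group (wt 26-32 g), inoculated ic with 1×10^5 L1210 cells on day 0. Dosing ip began 24 h after inoculation, with a sonicated solution or suspension in 0.9% NaCl containing 0.5% Tween-80, given over a range of doses. Animals were followed daily until death. Body weight change, median survival T/C, and %ILS = (T/C − 1) × 100 were computed from survivors per NCI protocols.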
# [8] = test system: L1210; test: Antitumor activity against ip implanted L1210 leukemia in mice expressed as active dose range (1 qd treatment schedule) required to produce increase in life span by >25% was determined; Range is 100-250; assay type: functional, Mus musculus; outline: as §2
# [9] = test system: L1210; test: Antitumor activity was determined against the ip implanted L1210 leukemia in mice by 45-day survivors in mice at 200 mg/kg (treatment of 1qd schedule) dosage; assay type: functional, Mus musculus; settings: route intraperitoneal
# Outline: (§3)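 DBA/2J mice in groups of 6 (wt 23-28 g) were inoculated ip with 1×10^6 L1210 cells on day 0. Dosing was ip from 24 h, in 0.9% NaCl with 0.5% Tween-80 (conjugates sonicated), across a range of doses. Mice were observed daily until death or 45 days. Median T/C was computed from survivors per NCI protocols, and ILS = (T/C − 1)×100.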
# [10] = test system: L1210; test: Antitumor activity was determined against the ic implanted L1210 lymphoid leukemia in mice by percent increase in life span at 100 mg/kg (1 qd treatment schedule) dosage; assay type: functional, Mus musculus; outline: as §1
# [11] = test system: L1210; test: Antitumor activity was determined against the ip implanted L1210 leukemia in mice by percent increase in life span at 200 mg/kg (treatment of 1qd schedule) dosage; assay type: functional, Mus musculus; settings: route intraperitoneal; outline: as §3
# [12] = test system: P388; test: Antitumor activity was determined against the ip implanted L1210 leukemia in mice by change in […] at 100 mg/kg (treatment of 1qd schedule) dosage; assay type: functional, Mus musculus; settings: route intraperitoneal, in the assay text read “P388 leukemia” for “L1210 leukemia”
# [13] = test system: P388; test: Antitumor activity against ip implanted P388 leukemia in mice expressed as active dose range (1 qd treatment schedule) required to produce increase in life span by >25% was determined; Range is 50-100; assay type: functional, Mus musculus
# Outline: (§4)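 P388 leukemia: 1 × 10^6 cells were given ip on day 0 to DBA/2J mice, groups of 6 (23-33 g). Treatment was ip from 24 h after inoculation, vehicle 0.9% NaCl with 0.5% Tween-80. Mice were observed daily until death or 45 days. Median survival T/C was calculated from survivors per NCI protocols, and ILS = (T/C − 1) × 100. Active range means doses giving ILS ≥25%; optimal dose means greatest ILS.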
# [14] = test system: P388; test: Antitumor activity against the ip implanted P388 leukemia in mice expressed as optimal dose (1 qd treatment schedule) required to produce greatest increase in life span was determined; assay type: functional, Mus musculus; outline: as §4
# [15] = test system: P388 leukemia (mouse); test: Antitumor activity was determined against the ip implanted P388 leukemia in mice by 45-day survivors in mice at 100 mg/kg (treatment of 1qd schedule) dosage; settings: route intraperitoneal
# [16] = test system: P388; test: Antitumor activity was determined against the ip implanted P388 leukemia in mice by percent increase in life span at 100 mg/kg (treatment of 1qd schedule) dosage; settings: route intraperitoneal
# [17] = test system: L1210; test: Antitumor activity was determined against the ip implanted L1210 leukemia in mice by median survival time at 200 mg/kg (treatment of 1qd schedule) dosage; 17.5/7.0; settings: route intraperitoneal
# [18] = test system: P388; test: Antitumor activity was determined against the ip implanted P388 leukemia in mice by range in survival days at 100 mg/kg (treatment of 1qd schedule) dosage; Range is 28->45; settings: route intraperitoneal
# [19] = test system: P388; test: Antitumor activity was determined against the ip implanted P388 leukemia in mice by percent median survival rate (treated/control) at 100 mg/kg (treatment of 1qd schedule) dosage; >45.0/12.0; settings: route intraperitoneal
compound,measurement,setting,value
CCCCCCCCCCCCCCCC(=O)OC[C@H]1O[C@@H](n2ccc(N)nc2=O)[C@@H](O)[C@@H]1O,Range,[1],12
same,Range,[2],14
same,Optimal dose,[3],100 mg
same,Optimal dose,[4],200 mg/kg/day
same,Weight change,[5],2 g mouse-1
same,median survival time,[6],17.5 days
same,Weight change,[7],-2.03 g mouse-1
same,Active dose range,[8],100 mg/kg/day
same,Survivors,[9],1
same,ILS,[10],150
same,ILS,[11],150
same,Weight change,[12],0.3 g mouse-1
same,Active dose range,[13],50 mg/kg/day
same,Optimal dose,[14],100 mg
same,Survivors,[15],4
same,ILS,[16],>275
same,median survival time,[17],17.5 days
same,Range,[18],28
same,median survival time,[19],> 45 days
